In the library only some 1% were active in any assay of this set; here they are far more common.
DDE Tn7 FP inh: disrupts Tn7 cyclic peptide binding to fibrin D-Dimer-E complex. FP displacement of FITC-Tn7 peptide from fibrin DD(E); 0% = median of compound wells per plate. P02675. inhibition, % at 8.3 µM. 370,000 tested, 0.13% active;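 active means inhibition above the mean of compounds falling within the control limits plus 3 SD of them, cut at about 14% in these data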;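 further: 0% = plate median of compound wells and 100% = 10 µM Aha-Tn7 peptide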
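Measure: % inhibition scaled between sample-field median and high-control FP; Test system: human fibrin DD(E); Quantity: 2 µM final DD(E) protein; Doses: one dose, 8.3 µM nominal; Schedule: compound with protein 10 min, then 3 h after probe, room temperature; Detection: fluorescence polarization; Medium: Tris buffer with calcium and detergent, pH 7.8.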
Tn6 DDE FP: inhibitors of Tn6 peptide binding to human fibrin DD(E) | P02675 | AID 720509 | Fibrin DD(E) TRITC-Tn6 fluorescence polarization displacement | 370,000 tested, 0.21% active | inhibition, % at 8.3 µM;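 active means inhibition above a per-campaign cutoff: mean of compounds within control limits plus 3 SD, cut at about 15% in these data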;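 further: 0% = median of all compound wells on the plate and 100% = blocking peptide control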
PKA-R1A act: activates the PKA-R1A holoenzyme complex. PKA-R1A dissociation, Cy5-IP20 fluorescence polarization; scaled: DMSO 0%, 113 µM cGMP 100%. activation, % at 11.4 µM. 340,000 tested, 0.083% active. AID 504707;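 active means percent activation above the mean of all tested compounds plus 3 SD, cut at about 19% in these data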;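 further: higher means more PKAc released from R1A so a rise in polarization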
PKA-R2B activ: activates the human PKA-R2B holoenzyme complex. AID 504700. activation, % at 11.4 µM. 340,000 tested, 0.079% active. PKA-R2B holoenzyme dissociation, Cy5-IP20 fluorescence polarization; R2B truncated from residue 108, S112A mutant; 0% DMSO only, 100% 113 µM cGMP;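 active means activation above a cutoff set at the mean over all compounds plus 3 SD, cut at about 18% in these data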;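 further: higher means more holoenzyme dissociation and a rise in polarization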
Target sequence (P31323 whole entry, looked up, other chains not shown, the tested form may be a part): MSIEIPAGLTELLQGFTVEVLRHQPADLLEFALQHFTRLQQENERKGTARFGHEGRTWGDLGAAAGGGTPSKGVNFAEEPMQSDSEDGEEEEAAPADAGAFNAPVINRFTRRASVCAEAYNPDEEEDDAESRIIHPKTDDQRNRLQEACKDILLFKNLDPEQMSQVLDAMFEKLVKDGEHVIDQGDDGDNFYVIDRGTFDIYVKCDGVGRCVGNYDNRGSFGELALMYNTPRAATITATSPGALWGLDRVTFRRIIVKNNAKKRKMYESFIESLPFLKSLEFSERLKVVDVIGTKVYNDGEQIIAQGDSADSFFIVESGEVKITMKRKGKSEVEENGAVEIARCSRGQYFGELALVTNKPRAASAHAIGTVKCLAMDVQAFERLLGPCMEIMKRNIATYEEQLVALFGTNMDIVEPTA
Neddyl block: cullin neddylation inhibition; P61081+Q13564; TR-FRET cullin neddylation, biochemical; inhibition, % at 25 µM; 360,000 tested, 0.58% active; AID 651699; in the data active means inhibition above about 36%
Tn6 DDE ctr: counter-screen for inhibitors of Tn6 peptide binding to fibrin DD(E); TRITC-Tn6 fluorescence polarization displacement; 0% = median of compound wells, not DMSO; 680 tested, 2% active; inhibition, % at 8.3 µM; shares compounds with Tn6 DDE FP;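 active means inhibition above the mean of test compounds lying between the control limits plus 3 SD of those, cut at about 14% in these data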;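 further: 0% = median of compound wells and 100% = wells with Aha-Tn7 blocking peptide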
DDE Tn6 confirm: DD(E)-Tn6 binding inhibition, FP confirmation. shares compounds with Tn6 DDE FP. FP displacement of TRITC-Tn6 peptide from DD(E); 0% = per-plate median of test wells. inhibition, % at 8.3 µM. 680 tested, 10% active;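 active means inhibition above the mean of compounds lying within the control limits plus 3 SD, cut at about 16% in these data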;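 further: 100% = high control wells holding a competing inhibitor peptide at 10 µM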
* marks the source's active call; other numbers are inactive results; i = inactive; nt = no result shown; + = active, no number.

SMILES | DDE Tn7 FP inh | Tn6 DDE FP | PKA-R1A act | PKA-R2B activ | Neddyl block | Tn6 DDE ctr | DDE Tn6 confirm
O=C(NCCN1CCC(Cc2ccccc2)CC1)C1CCCN(S(=O)(=O)c2ccccc2[N+](=O)[O-])C1 (stereo unspecified) | -4 | 5 | nt | nt | nt | nt | nt
O=C(CSc1nnc(-c2ccccn2)n1Cc1ccco1)Nc1ccc2c(c1)OCO2 | 2 | 15* | -1 | -11 | -2 | 9 | 3
CC(C)(C)c1ccc(-c2cn(C[C@H](Cc3ccccc3)n3c(=O)c4ccccc4n3Cc3ccno3)nn2)cc1 | -1 | -4 | nt | nt | nt | nt | nt
C[C@H](CO)N1C[C@H](C)[C@@H](CN(C)S(=O)(=O)c2cccs2)Oc2ccc(NC(=O)Nc3ccc(C(F)(F)F)cc3)cc2C1=O | 10 | 51* | -10 | -9 | -5 | 2 | 1
Cc1cc2cc(CNC(=S)Nc3ccc(OC(F)F)cc3)ccc2n1C | 4 | 20* | -9 | 4 | -73 | 7 | 6
O=C(Nc1cccc([N+](=O)[O-])c1)c1ccc([N+](=O)[O-])o1 | -2 | 18* | 2 | 4 | -54 | 2 | 1
CN1C(=O)c2cc(NC(=O)C3CCOCC3)ccc2OC[C@@H]2O[C@@H](CC(=O)NCc3ccccc3F)CC[C@@H]21 | 2 | -7 | nt | nt | nt | nt | nt
CCOC(=O)[C@@]12CCCC=C1N(CCc1ccc(Cl)cc1)C(=O)[C@H]2CC(=O)NCc1cccs1 | 6 | 1 | nt | nt | nt | nt | nt
CCCCN1CN2Cc3cc(F)ccc3C2CS1(=O)=O (stereo unspecified) | -1 | 1 | nt | nt | nt | nt | nt
Cc1ccc(S(=O)(=O)NCc2ccc3c(c2)cc(C)n3C)cc1 | -7 | 71* | -12 | 2 | -15 | 4 | -1
CC(C)CNC(=O)OCc1cn(Cc2ccccc2F)nn1 | -2 | -4 | nt | nt | nt | nt | nt
COC(=O)c1cn(-c2ccc(-c3noc4c3C(=O)N(CC(=O)N3CCOCC3)CC4)cc2)nn1 | -1 | 1 | nt | nt | nt | nt | nt
O=S(=O)(c1ccc(F)cc1)N1CN(Cc2ccco2)c2nc3ccccc3nc21 | -2 | 36* | 8 | 0 | 24 | -6 | -3
O=C(Nc1ccc(Cl)cn1)c1cccc(S(=O)(=O)N2CCCCC2)c1 | -7 | -5 | 1 | -9 | -2 | nt | nt
Oc1cc2c(cc1O)[C@H]1c3ccc(O)c(O)c3OC[C@@]1(O)C2 | -3 | 12 | 1 | 6 | -17 | nt | nt
C=CCn1c(-c2ccc(F)cc2)n[nH]c1=S | -3 | 16* | 0 | -5 | 14 | -2 | -21
CC(C)CCNC(=O)C1CCN(S(=O)(=O)c2ccc3c(c2)CC(C)N3C(=O)C2CC2)CC1 (stereo unspecified) | -2 | 9 | -11 | -15 | -1 | nt | nt
CCN1/C(=C/C=C/c2oc3ccc(-c4ccccc4)cc3[n+]2CC)Oc2ccc(-c3ccccc3)cc21 | -6 | + | 13 | 3 | i | 53* | 93*
CCOc1ccc(C(=O)CC(C(=O)O)N2CCN(Cc3ccccc3)CC2)cc1 (stereo unspecified) | nt | nt | -16 | -5 | 11 | nt | nt
COCCn1c(C)cc(C2=NNC(=Nc3ccc(OC)cc3)SC2)c1C | nt | nt | 1 | -1 | -5 | nt | nt
Cc1ccc(O)c(N=Nc2ccccc2)n1 | -4 | 16* | 1 | 3 | -42 | 1 | 1
COc1cccc(C2C(C#N)=C(C)NC3=C2C(=O)CC(C)(C)C3)c1 (stereo unspecified) | 7 | -2 | -12 | -16 | nt | nt | nt
O=[N+]([O-])c1cc([N+](=O)[O-])c2nonc2c1Nc1ccccc1O | 3 | 7 | -17 | -9 | -54 | nt | nt
COc1cc(N)c2ncccc2c1Br | 6 | 19* | -4 | -12 | -18 | 1 | -1
COc1cccc(CN(C)C(=O)[C@@H](Cc2ccccc2)NC(=O)[C@H]2O[C@@H](n3ccc(=O)[nH]c3=O)[C@H](O)[C@@H]2O)c1 | -1 | 0 | nt | nt | nt | nt | nt
SMILES | DDE Tn7 FP inh | Tn6 DDE FP | PKA-R1A act | PKA-R2B activ | Neddyl block | Tn6 DDE ctr | DDE Tn6 confirm
CC(C)CN(C(=O)COC(=O)/C=C/c1cccs1)c1c(N)n(Cc2ccccc2)c(=O)[nH]c1=O | 0 | -1 | -1 | 9 | 8 | nt | nt
CCOc1ccc(CC(=O)NCc2ccc3c(c2)cc(C)n3C)cc1 | 2 | 45* | -7 | 13 | -329 | 3 | 0
Cc1cc(O)ccc1N=Cc1c(C(F)(F)F)[nH][nH]c1=O | 4 | 77* | -1 | 4 | -10 | -5 | 0
CCOC(=O)C1=C(C)NC(C)=C(C(=O)OCC)C1c1ccc(OC)cc1 | -1 | -9 | -10 | 4 | nt | nt | nt
COc1ccc(OC)c2c1C(=O)c1ccccc1C2=O | 6 | -1 | nt | nt | nt | nt | nt
CCN(CC)c1ccc(/C=c2\sc3nc4ccccc4n3c2=O)c(O)c1 | 4 | 18* | -7 | 5 | nt | 1 | 8
CCOC(=O)c1cc2c(=Cc3ccc(N(C)C)cc3)c3ccccc3n2[n+]1C | -2 | 22* | 6 | 2 | -95 | 6 | -15
Cc1cc(NC(=O)COC(=O)c2ccc(C)c(C)c2)no1 | 6 | 2 | -9 | -12 | 2 | nt | nt
C#CCn1c(S(=O)(=O)Cc2ccccc2Cl)nc(-c2ccccc2)c1-c1ccccc1 | -3 | 16* | -13 | -9 | -5 | 12 | 8
O=C(Nc1ccccc1F)Oc1cccc(OC(=O)Nc2ccccc2F)c1 | 0 | 15* | -10 | -2 | -4 | -1 | 0
COC(=O)[C@@]12CCCCC3=C1N(CCC3)C(=O)[C@H]2CC(=O)NCC12CC3CC(CC(C3)C1)C2 | -3 | -6 | nt | nt | nt | nt | nt
C[C@@H]1CN([C@H](C)CO)C(=O)c2cc(NC(=O)Nc3ccc(C(F)(F)F)cc3)ccc2O[C@H]1CN(C)S(=O)(=O)c1cccs1 | 2 | 54* | -4 | -8 | -19 | -2 | 9
CCCCCCCCCCCNC(=O)c1ccoc1C | 0 | 17* | 1 | 1 | 0 | 9 | 3
CN(C)/C=C1\SC(=S)N(c2ccc(Br)cc2)C1=O | 7 | 36* | 4 | -5 | -33 | 4 | 32*
COC(=O)c1ccccc1-c1c2ccc(=N)cc-2oc2cc(N)ccc12 | 5 | + | 7 | -1 | i | 53* | 93*
O=C(NN=Cc1cccc(OCc2ccccc2)c1)c1cc(-c2ccc(Cl)cc2)n[nH]1 | -4 | 22* | nt | nt | nt | 2 | -1
O=C(NC1CCCC1)[C@@H]1CCCN1C(=O)[C@@H](NC(=O)N1CCOCC1)C1CCCCC1 | -3 | 4 | nt | nt | nt | nt | nt
COc1cc(OC)cc(C(=O)N(CN2CCCC2=O)c2ccccc2OC)c1 | 4 | 16* | 4 | -1 | 0 | 2 | 2
Cc1nn(-c2ccccc2)cc1C(c1c(N)[nH]c(=S)[nH]c1=O)c1c(N)[nH]c(=S)[nH]c1=O | 1 | 15* | -3 | -13 | 9 | -7 | -28
